From PubChem
This is a sample that favours compounds with a hit; in the whole collection about 0.16% have one here.
STK33 kinase inh: human STK33 kinase inhibition. inhibition, % at 10 µM. Q9BYT3. purified STK33, MBP phosphorylation, ADP-Glo luminescence. actives 0.073% (n = 320,000);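 active = inhibition at or above 25%, using the most active replicate where run in duplicate; inactive = inhibition below 25%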
Target sequence (Q9BYT3 whole entry, looked up): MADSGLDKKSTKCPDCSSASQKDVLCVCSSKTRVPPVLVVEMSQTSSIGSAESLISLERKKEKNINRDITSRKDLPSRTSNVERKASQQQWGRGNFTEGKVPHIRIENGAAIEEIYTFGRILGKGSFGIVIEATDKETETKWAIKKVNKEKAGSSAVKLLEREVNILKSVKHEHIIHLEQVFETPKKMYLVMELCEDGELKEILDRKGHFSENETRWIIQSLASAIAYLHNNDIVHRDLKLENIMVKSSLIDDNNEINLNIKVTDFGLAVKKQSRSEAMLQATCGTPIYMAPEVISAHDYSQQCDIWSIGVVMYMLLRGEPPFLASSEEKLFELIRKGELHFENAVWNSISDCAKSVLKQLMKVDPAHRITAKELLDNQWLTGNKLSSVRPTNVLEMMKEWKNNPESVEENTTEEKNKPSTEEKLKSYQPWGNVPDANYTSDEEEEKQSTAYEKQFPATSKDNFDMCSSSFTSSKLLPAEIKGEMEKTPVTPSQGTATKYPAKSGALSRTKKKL
GSK3B inh: blocks human GSK3beta kinase activity; activity score (negative = inhibition), % at 10 µM; actives 0.038% (n = 300,000); P49841; AID 2097; GST-GSK3beta kinase, ADP-Glo luminescence, 60 min; stronger effect = lower value;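 active = more than half of replicate wells score below -50%, meaning over 50% inhibition versus plate controls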;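 note: 0% = median DMSO wells and -100% = median GW8510 positive control wells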
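test system = GST-tagged human GSK3beta kinase, cell-free | reagent = 25 µM ATP with peptide substrate | dosing = one dose of 10 µM per compound | schedule = 60 min reaction, RT | detection = luminescent ADP-Glo measurement of ADP formed | control set = DMSO neutral wells and GW8510 at 20 µM as positive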
CDK5 inh: blocks human CDK5/p35 kinase activity. Q00535+Q15078. Recombinant CDK5/p35, ADP-Glo luminescence, 60 min. inhibition, % at 10 µM. actives 0.01% (n = 330,000). AID 488839;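 active = highest replicate inhibition of at least 50% and at least 75% of replicates reaching 50%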;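 note: plate controls were DMSO neutral control for no effect and GW8510 at 10 µM for full effect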
GSK3A inh: blocks human GSK-3 alpha kinase; ADP-Glo luminescence, 60 min; inhibition, % at 10 µM; actives 0.1% (n = 320,000); AID 2650;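 active = more than half of replicates show inhibition above 20%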;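 note: GST-tagged GSK-3 alpha with peptide substrate and 25 µM ATP; 0% = DMSO neutral wells and 100% = GW8510 positive control wells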
Active calls of the source: *.

Results for C=C(C(=O)Oc1ccccc1C(C)(C)C)c1ccccc1 ?
STK33 kinase inh: -2; GSK3A inh: 1

What do the screens show for `Nc1nc(NCCO)nc(NCC2CCCO2)c1[N+](=O)[O-]` (configuration not stated)?
STK33 kinase inh: 2; GSK3B inh: 1; CDK5 inh: 3; GSK3A inh: 80*

What do the screens show for `CC(C)c1c(C(=O)N/N=C/c2cccnc2)nnn1-c1nonc1N`?
STK33 kinase inh: -1; GSK3B inh: 1; CDK5 inh: 0; GSK3A inh: -1

How did COc1ccccc1NC(=O)c1ccc(Br)o1 do in these assays?
STK33 kinase inh: 8; GSK3B inh: 1; CDK5 inh: 1; GSK3A inh: -2

How did O=C(O)c1ccc(NC(=O)c2cccc(C(=O)Nc3ccc(C(=O)O)cc3)n2)cc1 do in these assays?
STK33 kinase inh: 34*; GSK3B inh: 0; CDK5 inh: -1; GSK3A inh: 8

What do the screens show for `Nc1nonc1-n1nnc(C(=O)N/N=C/c2ccccc2Cl)c1CN1CCOCC1`?
STK33 kinase inh: 0; GSK3B inh: -2; CDK5 inh: -1; GSK3A inh: 50*

How did CC(=O)c1cc(-c2ccccc2)n(CCC(=O)NC2CCCC2)c1C do in these assays?
STK33 kinase inh: -1; GSK3B inh: 2; CDK5 inh: -2; GSK3A inh: -1

Results for CC(C)(C)S(=O)N1Cc2cc(=O)n(Cc3ccccc3)c(CCO)c2[C@@H]1CCO (some centres not stated) ?
CDK5 inh: 1

What do the screens show for `COc1ccc(-c2nn(-c3ccccc3)cc2/C=N/O)cc1OC`?
STK33 kinase inh: 3; GSK3B inh: -56*; CDK5 inh: 4; GSK3A inh: 73*

Results for COc1ccc(C(=O)NNC(=O)c2ccccn2)cc1 ?
STK33 kinase inh: 41*; GSK3B inh: -33; CDK5 inh: 55*; GSK3A inh: 45

Results for CN1/C(=C/C2CC(=O)NC2=O)C(C)(C)c2ccccc21 (configuration not stated) ?
STK33 kinase inh: 2; CDK5 inh: 1; GSK3A inh: 65*

Results for O=C(CSc1ccccc1)Nc1ccc2c(c1)C(=O)NC2=O ?
STK33 kinase inh: 22; GSK3B inh: 1; CDK5 inh: 0; GSK3A inh: 60*

Results for Oc1ccc2ccccc2c1N=Nc1ccccc1F ?
STK33 kinase inh: 4; GSK3B inh: -2; CDK5 inh: 0; GSK3A inh: -1

What do the screens show for `O=S(=O)(O)c1cccc(N=Nc2c(O)ccc3ccccc23)c1`?
STK33 kinase inh: 60*; GSK3B inh: -1; CDK5 inh: 45; GSK3A inh: 46

How did N#Cc1c(-c2ccc(Cl)cc2)c(-c2ccc(Cl)cc2)nn(CCOC(=O)CCC(=O)O)c1=O do in these assays?
CDK5 inh: 0

How did CCOc1ccccc1C1NC(=O)c2ccccc2N1 (configuration not stated) do in these assays?
CDK5 inh: -2

Results for Cc1ccc(S(=O)(=O)N(C)c2ccc(OC(C)C(=O)N(C)c3ccccc3)cc2)cc1 (configuration not stated) ?
CDK5 inh: -1

What do the screens show for `NC(=O)c1cc([N+](=O)[O-])ccc1NCc1cccc([N+](=O)[O-])c1`?
STK33 kinase inh: 0; CDK5 inh: 7; GSK3A inh: 44

How did COCCCNc1nc(N)c([N+](=O)[O-])c(N2CCCCCC2)n1 do in these assays?
STK33 kinase inh: 0; GSK3B inh: 0; CDK5 inh: 1; GSK3A inh: 54*

How did Nc1nc(NCCOCCO)nc(N2CCCCCC2)c1[N+](=O)[O-] do in these assays?
STK33 kinase inh: -2; GSK3B inh: -7; CDK5 inh: 1; GSK3A inh: 38

How did CCN1CCN(S(=O)(=O)c2ccc(Cl)c(C(=O)N(C)Cc3ccc(C(C)(C)C)cc3)c2)CC1 do in these assays?
CDK5 inh: 1

Results for Cc1cc(N2CCN(c3ccccc3)CC2)n2c(n1)nc1ccccc12 ?
STK33 kinase inh: 1; GSK3B inh: -1; CDK5 inh: 0; GSK3A inh: 56*

Results for Nc1cc(C(=O)O)c(N)c2c1C(=O)c1ccccc1C2=O ?
STK33 kinase inh: 77*; GSK3B inh: -1; CDK5 inh: 22; GSK3A inh: 55*

Results for S=C(Nc1cccnc1)Nc1cccc2cnccc12 ?
STK33 kinase inh: 27*; GSK3B inh: -3; CDK5 inh: 9; GSK3A inh: 59*

How did O=C(NCCCO)c1cc2c([nH]c3ccccc32)c(-c2ccccc2)n1 do in these assays?
STK33 kinase inh: 29*; GSK3B inh: 2; CDK5 inh: 1; GSK3A inh: 1

Results for O=C(Nc1ccccc1C(=O)O)c1cccc(NC(=O)c2ccccc2Br)c1 ?
STK33 kinase inh: 6; GSK3B inh: 1; CDK5 inh: 0; GSK3A inh: -3

What do the screens show for `O=C1NC(=S)S/C1=C\c1cccc([N+](=O)[O-])c1`?
CDK5 inh: 1

How did NC(=O)c1c(NC(=O)CN2C(=O)CCC2=O)sc2c1CCCCC2 do in these assays?
STK33 kinase inh: 0; GSK3B inh: -8; CDK5 inh: 11; GSK3A inh: 17

How did Cc1cc(N2CCN(c3ccccc3)CC2)n2nnnc2n1 do in these assays?
STK33 kinase inh: 1; GSK3B inh: 1; CDK5 inh: -2; GSK3A inh: -2

What do the screens show for `C=CC[C@H](CC(=O)N(CCO)Cc1ccccc1)C(=O)N[C@@H](COC(=O)[C@@H](CC=C)Cc1ccc(F)cc1)Cc1c[nH]c2ccccc12`?
STK33 kinase inh: 0; CDK5 inh: 2; GSK3A inh: 0

What do the screens show for `CCn1c(C)nc2cc(-c3nc4n(n3)Cc3ccccc3-4)ccc21`?
STK33 kinase inh: 45*; GSK3B inh: -21; CDK5 inh: 13; GSK3A inh: 51*

Results for C=CC1CN2CCC1CC2C(O)c1ccnc2ccc(OC)cc12 (configuration not stated) ?
CDK5 inh: 0

What do the screens show for `C#CCOCCOCCOCCNc1nc(N2CCN(C(=O)CCCCCCCCCCNC(=O)[C@H](CCCCN)n3cc(C[C@@H](C)CC)nn3)CC2)nc(N2CCN(C(=O)CCCCCCCCCCNC(=O)[C@H](CCCN=C(N)N)n3cc(C[C@@H](C)CC)nn3)CC2)n1`?
STK33 kinase inh: 29*; CDK5 inh: 6; GSK3A inh: 13

What do the screens show for `Cc1ncc(/C=C2\C(=O)Nc3ccccc32)[nH]1`?
STK33 kinase inh: 76*; GSK3B inh: 0; GSK3A inh: 7

Results for O=C1Nc2ccccc2/C1=N\N=C\c1ccc(O)c(O)c1 ?
STK33 kinase inh: 25; GSK3B inh: 1; CDK5 inh: 3; GSK3A inh: 5
